Source: PubChem BioAssay (several laboratories)
ANO1 block = inhibitors of mouse TMEM16A calcium-activated chloride channel; Q8BHY3; HEK293 TMEM16A/YFP iodide influx fluorescence, ionomycin; normalized B-score (activity score, 25-100; higher = stronger inhibition) at 10 µM; 310,000 tested, 1.2% active; AID 588511;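 active = ratio plate-corrected score three or more library SD toward inhibition, starting fluorescence score within five deviations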;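 also: score derived from kinetic fluorescence span divided by baseline fluorescence per well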
TMEM16A act = mouse TMEM16A channel activation, primary screen; AID 623877; HEK293 TMEM16A/YFP-H148Q/I152L, iodide quench fluorescence; hits give low values; B-score at 10 µM; Q8BHY3; 340,000 tested, 0.3% active;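 active = fluorescence-ratio B-score plate-corrected deviation score at least 3 library SD below zero, with starting fluorescence score within 5 deviations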;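 also: channel opened by trigger with iodide after compound preincubation; score built on the fluorescence ratio of max minus min over baseline; more negative score means more quench and so TMEM16A activation or potentiation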
CHT inh = inhibitors of human choline transporter CHT; Q9GZV3; CHT-expressing cells, membrane potential dye, choline response; hits give low values; B-score at 10 µM; 310,000 tested, 0.86% active; AID 488975;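 active = B-score over 3 SD under the library average, and starting fluorescence ratio not unusually high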;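 also: choline stimulus applied at its EC90 after an EC20 pre-addition; B-score computed on integrated fluorescence ratio after choline addition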
Target sequence (Q9GZV3 whole entry, looked up): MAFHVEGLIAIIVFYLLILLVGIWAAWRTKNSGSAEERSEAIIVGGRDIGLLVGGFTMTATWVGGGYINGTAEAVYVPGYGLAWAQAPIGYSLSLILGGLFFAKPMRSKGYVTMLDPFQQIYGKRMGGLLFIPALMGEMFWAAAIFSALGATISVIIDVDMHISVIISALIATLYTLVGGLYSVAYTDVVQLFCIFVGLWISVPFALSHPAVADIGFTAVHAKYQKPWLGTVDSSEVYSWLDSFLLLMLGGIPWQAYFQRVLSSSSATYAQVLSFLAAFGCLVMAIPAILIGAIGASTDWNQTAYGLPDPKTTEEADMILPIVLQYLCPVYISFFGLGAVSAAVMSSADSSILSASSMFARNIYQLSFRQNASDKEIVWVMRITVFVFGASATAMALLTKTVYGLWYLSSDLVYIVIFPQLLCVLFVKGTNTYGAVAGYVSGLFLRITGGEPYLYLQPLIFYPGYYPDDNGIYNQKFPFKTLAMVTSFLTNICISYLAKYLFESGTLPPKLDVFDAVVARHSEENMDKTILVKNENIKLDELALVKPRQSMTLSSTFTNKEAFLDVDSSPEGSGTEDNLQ
IMP-1 inh = inhibitors of Pseudomonas aeruginosa IMP-1 metallo-beta-lactamase; purified IMP-1, nitrocefin hydrolysis, epi-absorbance fluorescence; inhibition, % at 5.6 µM; 290,000 tested, 0.45% active;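 active = inhibition above the mean plus 3 SD of all compounds in the same screening run, cut at about 4.5% in these data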;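 also: 0% = IMP-1 with DMSO and 100% = DMSO wells lacking enzyme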
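System – purified recombinant IMP-1 beta-lactamase · Input – IMP-1 dispensed at 0.2 nM · Timing – 15 min preincubation plus 25 min reaction at 25 °C · Signal – Epi-absorbance fluorescence, 480 nm excitation, 530 nm emission · Measure – percent IMP-1 inhibition derived from blank-referenced optical density · Controls – Enzyme-plus-DMSO low control, enzyme-free DMSO high control · Replication – singlicate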
VIM-2 inhibitor = blocks Pseudomonas aeruginosa VIM-2 metallo-beta-lactamase | purified VIM-2, nitrocefin hydrolysis, epi-absorbance fluorescence | inhibition, % at 5.6 µM | 290,000 tested, 0.89% active;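 active = inhibition above the mean of all tested compounds plus 3 SD, cutoff set per screening run, cut at about 7.5% in these data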;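 also: red hydrolysis product quenches plate fluorescence so inhibitors raise well fluorescence; 0% = enzyme with DMSO and 100% = DMSO without enzyme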
CHT allo act = allosterically activates the human high affinity choline transporter. Q9GZV3. CHT-expressing cells, membrane potential dye, choline EC20; hits give high values; LV-AA mutant CHT in HEK293 cells. B-score at 10 µM. 310,000 tested, 0.49% active. AID 488977;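 active = initial fluorescence not abnormally high and integrated response B-score, plate-corrected, over 3 SD above library mean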
Active calls of the source: *; i = inactive; . = no result shown. Hits are enriched below; roughly 3.4% of the tested compounds scored in any of these assays.

SMILES	ANO1 block	TMEM16A act	CHT inh	IMP-1 inh	VIM-2 inhibitor	CHT allo act
COc1ccc(OCC(=O)Nc2ccccc2C(=O)Nc2ccc(C(=O)O)cc2)cc1	i	i	i	-1	1	i
CCN1c2ccccc2-c2nc3ccccc3n2C1c1ccco1 (stereo unspecified)	i	i	i	0	-2	i
Cc1ccc(C2(c3ccc(C)cc3)CC2C(=O)Nc2ccc([N+](=O)[O-])cc2O)cc1 (stereo unspecified)	100*	i	i	-2	-2	i
COc1ccccc1Oc1coc2cc(O)ccc2c1=O	i	i	i	-2	-1	i
O=C(CCc1nnc2n(Cc3ccc(F)cc3)c(=O)c3ccccc3n12)N1CCN(c2ccccn2)CC1	i	i	i	-2	1	i
C[C@H](NC(=O)C1CC(=O)N(c2ccc3c(c2)OCO3)C1)C(=O)NC1CCCCC1 (stereo partly specified)	i	i	i	-2	0	i
COCC(C)n1c(C)cc(C(=O)COC(=O)c2n[nH]c3ccccc23)c1C (stereo unspecified)	i	i	i	0	-3	i
COc1ccc(CC(=O)N/N=C/c2cccn2-c2ccc([N+](=O)[O-])cc2)cc1OC	i	-12*	i	2	-3	i
CCC(=O)Nc1nc(=S)ss1	i	i	i	2	-1	i
CCC(C)NC(=O)c1cc2c(=O)n(CC)c3ccccc3c2s1 (stereo unspecified)	i	i	i	-1	8.0*	i
COc1ccc(Cc2noc(CN3CCN(Cc4cccc(Cl)c4)CC3)n2)cc1OC	i	i	i	-2	0	i
COc1ccc2nc(SCC(=O)O)nc(C)c2c1	i	i	i	-5	-2	i
S=c1nc[nH]c2c1sc1nc(-c3ccccc3)c3c(c12)CCCC3	i	i	i	16*	1	i
COc1ccc(CCN(C)c2ncnc3sccc23)cc1OC	i	i	i	-3	3	i
COC(=O)c1ccc(CC(=O)c2ccc(O)cc2O)o1	i	i	i	0	-1	i
COc1cc(CC(=O)N2CCN(C(=O)C3CCCO3)CC2)cc(OC)c1OC (stereo unspecified)	.	i	.	.	.	.
Cc1sc2ncnc(N3CCN(CCOc4ccc(Cl)cc4)CC3)c2c1C	100*	i	i	-1	-4	i
Cc1ccc(OCCNC(=O)CCNC(=O)c2ccc(Cl)cc2)cc1	.	-26*	.	.	.	.
CC(=O)Nc1ccc(NC(=O)C(C)Oc2ccc(Cl)cc2Cl)cc1 (stereo unspecified)	i	i	i	-1	-2	i
COc1cccc(CN2CCc3ccc(NC(=O)CCc4ccc(C)cc4)cc3C2)c1O	25*	i	i	0	0	i
CCOC(=O)/C(=N\Nc1ccc(Cl)cc1)c1csc(Nc2ccccc2)n1	100*	i	i	-5	-6	i
O=C(NC(=S)NC1C2CC3CC(C2)CC1C3)c1ccccc1 (stereo unspecified)	i	-4.7*	i	-1	-3	i
COc1ccc2c(c1)[nH]c1c(N3CCN(Cc4ccc5c(c4)OCO5)CC3)ncnc12	100*	i	i	-1	1	i
CCCCOc1ccc(C(=O)NCC(=O)N2CC(C)CC(C)C2)cc1 (stereo unspecified)	.	i	.	.	.	.
CN1CCN(CCCNC(=O)c2cn(C3CCCCC3)c(=O)c3c2c2ccccc2n3C)CC1	i	i	-5*	0	6	i
COc1ccc2c(=O)c(C(=O)O)c(-c3ccc4c(c3)OCO4)n(C)c2c1	i	i	i	-1	3	i
O=C(Nc1ccc(F)cc1)c1ccc2snnc2c1	i	i	i	-3	-1	i
CC1CCCN(CCCNC(=O)C2CC(=O)N(c3ccc(F)c(Cl)c3)C2)C1 (stereo unspecified)	i	i	i	5.8*	2	i
